Results as given in ChEMBL document CHEMBL1165860, “Synthesis and potential cytotoxic activity of new phenanthrylphenol-pyrrolobenzodiazepines” (2010).
Calls of active or inactive are those of the source. The calls are words filed in the database; no cut-off is given here.

Key:
MCF7 [1] = assay: Cell cycle arrest in human MCF7 cells assessed as accumulation at G2/M phase at 4 uM after 24 hrs using propidium iodide staining by flow cytometry; format: functional
How it was run: (§1)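 MCF-7 cells were grown in DMEM with 10% fetal calf serum, penicillin and streptomycin, at 37 °C in 5% CO2. They were treated for 24 h at 2 and 4 µM, with DMSO-treated cells as controls. Cells were trypsinised, fixed in ice-cold 70% ethanol at 4 °C for 30 min, and RNaseA-treated at 37 °C for 30 min. Phases were read by flow cytometry.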

Nucleic Acid [2] = assay: Inhibition of Escherichia coli pBR322 DNA cleavage after 16 hrs by RED100-restriction endonuclease digestion assay; format: nucleic-acid assay
How it was run: (§2)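 pBR322 DNA was preincubated with compound at final 2, 4, 8, 16 and 32 µM for 16 h at 37 °C. BamHI (10 U/µl) in BamHI buffer was then added for 2 h at 37 °C. Products were separated on agarose in 0.5× Tris–acetate EDTA at 80 V for 1 h and stained with ethidium bromide. Cut and uncut DNA served as controls.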

MCF7 [3] = assay: Induction of apoptosis in human MCF7 cells assessed as increase of caspase 9 activation at 2 to 4 uM after 1 hr by fluorimetry based assay in presence of caspase 9 inhibitor LEHD-CHO; format: functional, cell-based
MCF7 [4] = assay: Cell cycle arrest in human MCF7 cells assessed as accumulation at S phase at 4 uM after 24 hrs using propidium iodide staining by flow cytometry; format: functional; how it was run: as §1
MCF7 [5] = assay: Induction of apoptosis in human MCF7 cells assessed as increase of caspase 9 activation at 4 uM after 1 hr by fluorimetry based assay; format: functional, cell-based
MCF7 [6] = assay: Cytotoxicity against human MCF7 cells at 4 uM after 24 hrs by MTT assay relative to control; format: functional, cell-based
How it was run: (§3)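 MCF-7 cells were seeded at 10,000 cells/well in DMEM with 10% fetal calf serum. They were exposed to 0.5, 1, 2 and 4 µM for 24 h. MTT reduction to formazan was read at 570 nm, with untreated controls taken as 100% viability. DMSO-treated cells served as an additional control.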

MCF7 [7] = assay: Decrease of cyclin D1 level in human MCF7 cells at 4 uM after 24 hrs by Western blot analysis; format: functional, cell-based
How it was run: (§4)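 MCF-7 cells were treated at 2 or 4 µM for 24 h, then lysed in ice-cold RIPA buffer with protease inhibitors and NaF. Protein was quantified by Bradford. Thirty µg per lane was run on 12% SDS-PAGE and transferred to PVDF. Membranes were blocked 2 h, given primary antibody overnight at 4 °C, then HRP secondary (1:2000) for 1 h. Bands were detected by chemiluminescence.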

MCF7 [8] = assay: Cell cycle arrest in human MCF7 cells assessed as accumulation at G0 phase after 24 hrs using propidium iodide staining by flow cytometry; format: functional, cell-based; how it was run: as §1
MCF7 [9] = assay: Induction of apoptosis in human MCF7 cells assessed as DNA fragmentation at 4 uM after 24 hrs using ethidium bromide staining by agarose gel electrophoresis; format: functional, cell-based
How it was run: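 1.5×10⁶ MCF-7 cells in 60 mm dishes were treated for 24 h and lysed in 10 mM Tris-HCl pH 7.5, 10 mM EDTA, 0.5% Triton X-100. The supernatant was digested with RNase A and proteinase K for 2 h at 37 °C. DNA was isolated by phenol–chloroform extraction and ethanol precipitation, run on 1% agarose with a 100 bp marker, and stained with ethidium bromide under UV.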

Nucleic Acid [10] = assay: Inhibition of Escherichia coli pBR322 DNA cleavage at 16 uM after 16 hrs by RED100-restriction endonuclease digestion assay; format: nucleic-acid assay; how it was run: as §2
MCF7 [11] = assay: Cell cycle arrest in human MCF7 cells assessed as accumulation at G1 phase at 2 uM after 24 hrs using propidium iodide staining by flow cytometry; format: functional; how it was run: as §1
MCF7 [12] = assay: Increase of cytosolic cytochrome c level in human MCF7 cells at 2 uM after 24 hrs by Western blot analysis; format: functional, cell-based
How it was run: (§5)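 MCF-7 cells were grown in DMEM with 10% FCS and penicillin/streptomycin at 37 °C in 5% CO2, then treated for 24 h. Cells were lysed in ice-cold RIPA buffer with protease inhibitors and NaF. Protein was measured by Bradford assay, and 30 µg per lane was run on 12% SDS-PAGE and transferred to PVDF. Antibody steps: primary at 4 °C overnight, HRP secondary 1:2000, chemiluminescent detection.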

MCF7 [13] = assay: Increase of PARP cleavage in human MCF7 cells at 4 uM after 24 hrs by Western blot analysis; format: functional, cell-based; how it was run: as §5
MCF7 [14] = assay: Induction of apoptosis in human MCF7 cells assessed as increase of caspase 8 activation at 4 uM after 1 hr by […] method; format: functional, cell-based
How it was run: (§6)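 Colorimetric caspase-8 kit on lysates of treated MCF-7 cells. The IETD-pNA substrate was incubated with cell lysate at 37 °C for 1 h, and absorbance was read at 405 nm. Untreated cells served as the control.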

MCF7 [15] = assay: Cytotoxicity against human MCF7 cells at 1 uM after 24 hrs by MTT assay relative to control; format: functional; how it was run: as §3
MCF7 [16] = assay: Cell cycle arrest in human MCF7 cells assessed as accumulation at G0 phase at 2 uM after 24 hrs using propidium iodide staining by flow cytometry; format: functional; how it was run: as §1
MCF7 [17] = assay: Cell cycle arrest in human MCF7 cells assessed as accumulation at G2/M phase at 2 uM after 24 hrs using propidium iodide staining by flow cytometry; format: functional; how it was run: as §1
MCF7 [18] = assay: Induction of apoptosis in human MCF7 cells assessed as increase of caspase 8 activation at 2 uM after 1 hr by […] method; format: functional, cell-based; how it was run: as §6
MCF7 [19] = assay: Induction of p53 expression in human MCF7 cells; format: functional, cell-based
MCF7 [20] = assay: Cell cycle arrest in human MCF7 cells assessed as accumulation at S phase at 2 uM after 24 hrs using propidium iodide staining by flow cytometry; format: functional; how it was run: as §1
MCF7 [21] = assay: Increase of PARP cleavage in human MCF7 cells at 2 uM after 24 hrs by Western blot analysis; format: functional, cell-based; how it was run: as §5
MCF7 [22] = assay: Increase of cytosolic cytochrome c level in human MCF7 cells at 4 uM after 24 hrs by Western blot analysis; format: functional, cell-based; how it was run: as §5
MCF7 [23] = assay: Cell cycle arrest in human MCF7 cells assessed as accumulation at G1 phase at 4 uM after 24 hrs using propidium iodide staining by flow cytometry; format: functional; how it was run: as §1
MCF7 [24] = assay: Cell cycle arrest in human MCF7 cells assessed as accumulation at G0 phase at 4 uM after 24 hrs using propidium iodide staining by flow cytometry; format: functional; how it was run: as §1
MCF7 [25] = assay: Induction of apoptosis in human MCF7 cells assessed as increase of caspase 9 activation at 2 uM after 1 hr by fluorimetry based assay; format: functional, cell-based
MCF7 [26] = assay: Decrease of cyclin D1 level in human MCF7 cells at 2 uM after 24 hrs by Western blot analysis; format: functional, cell-based; how it was run: as §4
MCF7 [27] = assay: Cytotoxicity against human MCF7 cells at 2 uM after 24 hrs by MTT assay relative to control; format: functional; how it was run: as §3

SMILES: COc1cc2c(cc1OCCCCCOc1ccc(-c3cc4ccccc4c4ccccc34)cc1)N=C[C@@H]1CCCN1C2=O
- Activity (MCF7 [1]): 2.46%
- inhibition (Nucleic Acid [2]): Dose-dependent effect
- Activity (MCF7 [3]): inactive
- Activity (MCF7 [4]): 4.86%
- Activity (MCF7 [5]): Active
- Activity (MCF7 [6]): Active
- Activity (MCF7 [7]): Active
- Activity (MCF7 [8]): Dose-dependent effect
- Activity (MCF7 [9]): Active
- inhibition (Nucleic Acid [10]): 100%
- Activity (MCF7 [11]): 75.84%
- Activity (MCF7 [12]): Active
- Activity (MCF7 [13]): Active
- Activity (MCF7 [14]): Active
- Activity (MCF7 [15]): <=50%
- Activity (MCF7 [16]): 13.08%
- Activity (MCF7 [17]): 2.61%
- Activity (MCF7 [18]): Active
- Activity (MCF7 [19]): Active
- Activity (MCF7 [20]): 7.76%
- Activity (MCF7 [21]): Active
- Activity (MCF7 [22]): Active
- Activity (MCF7 [23]): 69.07%
- Activity (MCF7 [24]): 22.71%
- Activity (MCF7 [25]): Active
- Activity (MCF7 [26]): Active

SMILES: COc1cc2c(cc1O)N=C[C@@H]1CCCN1C2=O
- Activity (MCF7 [1]): 3.5%
- Activity (MCF7 [4]): 14.16%
- Activity (MCF7 [11]): 65.98%
- Activity (MCF7 [12]): Active
- Activity (MCF7 [13]): Active
- Activity (MCF7 [14]): Active
- Activity (MCF7 [16]): 3.19%
- Activity (MCF7 [17]): 13.1%
- Activity (MCF7 [20]): 20.26%
- Activity (MCF7 [21]): Active
- Activity (MCF7 [22]): Active
- Activity (MCF7 [23]): 75.28%
- Activity (MCF7 [24]): 8.07%

SMILES: COc1cc2c(cc1OCCCCOc1ccc(-c3cc4ccccc4c4ccccc34)cc1)N=C[C@@H]1CCCN1C2=O
- Activity (MCF7 [1]): 2.94%
- inhibition (Nucleic Acid [2]): Dose-dependent effect
- Activity (MCF7 [4]): 5.5%
- Activity (MCF7 [5]): Active
- Activity (MCF7 [6]): Active
- Activity (MCF7 [8]): Dose-dependent effect
- Activity (MCF7 [9]): Active
- inhibition (Nucleic Acid [10]): 100%
- Activity (MCF7 [11]): 66.31%
- Activity (MCF7 [12]): Active
- Activity (MCF7 [13]): Active
- Activity (MCF7 [14]): Active
- Activity (MCF7 [16]): 15.08%
- Activity (MCF7 [17]): 4.25%
- Activity (MCF7 [18]): Active
- Activity (MCF7 [19]): Active
- Activity (MCF7 [20]): 12.45%
- Activity (MCF7 [21]): Active
- Activity (MCF7 [22]): Active
- Activity (MCF7 [27]): <=50%
- Activity (MCF7 [23]): 70.3%
- Activity (MCF7 [24]): 20.86%
